IC50, Activity and Imax data for eight molecules are collected here from ChEMBL document CHEMBL1153529, “Synthesis of fluorinated brassinosteroids based on alkene cross-metathesis and preliminary biological assessment” (J Med Chem, 2009).

One data set has as its system MCF7. Briefly: Cytotoxicity against human MCF7 cells after 72 hrs by calcein-AM assay. In kind it is functional, cell-based. The following applies: MCF7, 72 h. The gist of the method: (§1)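 Human normal fibroblast BJ, T-lymphoblastic leukemia CEM and breast carcinoma MCF-7 cells exposed for 72 h to six serial 4-fold dilutions of compound. Surviving cell proportion read by calcein-AM assay and IC50 calculated. Mean ± SD of three independent experiments, each in triplicate. 28-Homocastasterone served as positive control.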

The test system of a further data set is BJ. Briefly: Cytotoxicity against human BJ cells after 72 hrs by calcein-AM assay. In kind it is cell-based. The method in brief:
as §1

The species named for data set [1] is Rattus norvegicus. Kind of data set: Displacement of [35S]tert-butylbicyclo[ 2.2.2]phosphorothionate from GABAA receptor in Wistar rat brain membrane at 100 nM relative to control. In kind it is cell membranes. The gist of the method:
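Membranes from male Wistar rat brain incubated 1 h at 37 °C with 2 nM [35S]TBPS and test compound at 100 nM. Binding expressed as % of buffer-only control samples. Mean ± SD of triplicates or quadruplicates. Kruskal-Wallis global test, then Mann-Whitney-Wilcoxon against control.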
In general terms: Displacement assays read how much labelled ligand stays bound in the presence of the test substance.

A further data set relates to CCRF-CEM. Kind of data set: Cytotoxicity against human CEM cells after 72 hrs by calcein-AM assay. In kind it is functional, cell-based. The gist of the method: as §1
The subject of data set [2] is Phaseolus vulgaris. Kind of data set: Brassinolide type activity in Phaseolus Vulgaris L., cv. Pinto assessed as difference of prolongation of second internode at 0.1 umol/L by second-internode bioassay relative to control. It counts as functional. The method in brief: (§2)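 Bean second-internode bioassay. Compound applied in lanolin; second-internode length measured 5 days after application. Activity taken as the difference in internode prolongation (mm) between treated and control plants. Reported concentrations were 10^-10, 10^-7 and 10^-12 mol/L. Mean ± SD.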

The species named for data set [3] is Rattus norvegicus. Briefly: Inhibition of [35S]tert-butylbicyclo[ 2.2.2]phosphorothionate binding to GABAA receptor in Wistar rat brain membrane relative to control. In kind it is cell membranes. The method in brief:
(§3)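 Male Wistar rat brain membranes incubated 1 h at 37 °C with 2 nM [35S]TBPS and compound at 1 nM to 10 μM, in duplicates. IC50 estimated as the steroid concentration giving half-maximal inhibition of binding. Imax is the maximal suppression of binding.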

A short description of data set [4]: Inhibition of [35S]tert-butylbicyclo[ 2.2.2]phosphorothionate binding to GABAA receptor in Wistar rat brain membrane. In kind it is cell membranes. The method in brief: as §3
Data set [5] relates to Phaseolus vulgaris. Kind of data set: Brassinolide type activity in Phaseolus Vulgaris L., cv. Pinto assessed as difference of prolongation of second internode at 1 pmol/L by second-internode bioassay relative to control. It counts as functional. The gist of the method:
as §2

Calls of active or inactive are those of the source. The calls are words filed in the database; no cut-off is given here.

For orientation: IC50 means the point on the concentration scale where inhibition reaches its midpoint. For `C[C@H]([C@@H](O)[C@H](O)CC(F)(F)C(F)(F)C(F)(F)F)[C@H]1CC[C@H]2[C@@H]3COC(=O)[C@H]4C[C@H](O)[C@H](O)C[C@]4(C)[C@H]3CC[C@]12C`, the half-inhibitory concentration (IC50) in the data set with MCF7 and in the data set on CCRF-CEM was over 50 µM each time. The Activity result in the data set on BJ was “Non-toxic”; in the data set listed under Rattus norvegicus [1], 95.1%. Besides, the result with Phaseolus vulgaris [2] was Active.
Turning to `CC(C(O)C(O)CC(F)(F)C(F)(F)C(F)(F)F)C1CCC2C3CC(=O)C4CC(O)C(O)CC4(C)C3CCC12C` (centres undefined), the IC50 in the data set with MCF7 is 48.2 µM; in the data set with CCRF-CEM it was 35.3 µM. The Activity result in the data set with BJ is “Non-toxic”.
On to `CC(=O)[C@H]1CC[C@H]2[C@@H]3CC[C@H]4C[C@H](O)CC[C@]4(C)[C@H]3CC[C@]12C` [BREXANOLONE], for which the Activity in the data set filed under Rattus norvegicus [1] turned out to be 56.2%. Also, in the data set listed under Rattus norvegicus [3], the Imax turned out to be 79%. In data set [4], this molecule showed an IC50 of 0.08 µM.
Take `CC(C(O)C(O)CC(F)(F)C(F)(F)C(F)(F)C(F)(F)C(F)(F)C(F)(F)F)C1CCC2C3CC(=O)C4CC(O)C(O)CC4(C)C3CCC12C` (centres undefined): the IC50 in the data set on MCF7 and in the data set on CCRF-CEM was over 50 µM each time. In addition, the Activity result in the data set with BJ is “Non-toxic”.
For the molecule `C[C@H]([C@@H](O)[C@H](O)CC(F)(F)C(F)(F)C(F)(F)C(F)(F)C(F)(F)C(F)(F)F)[C@H]1CC[C@H]2[C@@H]3COC(=O)[C@H]4C[C@H](O)[C@H](O)C[C@]4(C)[C@H]3CC[C@]12C`, the figures for the IC50 (in the data set on MCF7; with CCRF-CEM; in data set [4]) were over 50 µM, over 50 µM and 0.9 µM, respectively. In addition, the Activity result in the data set with BJ is “Non-toxic”; in the data set filed under Rattus norvegicus [1], 47.2%. The molecule also registered an Imax in the data set filed under Rattus norvegicus [3] of 57.9%.
On to `CC[C@@H](C(C)C)[C@@H](O)[C@H](O)[C@@H](C)[C@H]1CC[C@H]2[C@@H]3CC(=O)[C@H]4C[C@H](O)[C@H](O)C[C@]4(C)[C@H]3CC[C@]12C`, for which the IC50 is over 50 µM in the data set with MCF7 and 13 µM in the data set with CCRF-CEM. Moreover, the Activity entry in the data set with BJ is “Non-toxic”.
On the same counts, the results for `C[C@H]([C@@H](O)[C@H](O)CC(F)(C(F)(F)F)C(F)(F)F)[C@H]1CC[C@H]2[C@@H]3CC(=O)C4C[C@H](O)[C@H](O)C[C@]4(C)[C@H]3CC[C@]12C` (some centres undefined) are over 50 µM, over 50 µM and “Non-toxic”.
In the case of `C[C@H]([C@@H](O)[C@H](O)CC(F)(C(F)(F)F)C(F)(F)F)[C@H]1CC[C@H]2[C@@H]3COC(=O)[C@H]4C[C@H](O)[C@H](O)C[C@]4(C)[C@H]3CC[C@]12C`, the IC50 in the data set on MCF7 was over 50 µM; in the data set with CCRF-CEM, over 50 µM; in data set [4], 0.1 µM. Further, the Activity was 10.7 mm in the data set on Phaseolus vulgaris [5], “Non-toxic” with BJ, 56.6% in the data set filed under Rattus norvegicus [1] and 15.9 mm in the data set on Phaseolus vulgaris [2]. In addition, the Imax in the data set filed under Rattus norvegicus [3] was 59.4%.
